In ChEMBL document CHEMBL4350962, “Expanding the Chemical Space of Withaferin A by Incorporating Silicon To Improve Its Clinical Potential on Human Ovarian Carcinoma Cells” (J Med Chem, 2019):
Blank lines part the entries; values can stand above or below the molecule they belong to. Active and inactive are the calls of the source. No cut-off for these calls is given here.

How the values were obtained:
[1] = Selectivity index, ratio of IC50 for human ARPE19 cells to IC50 for cisplatin-resistant human A2780/CP70 cells; assay type: toxicity; details: ARPE19 cells versus cisplatin-resistant A2780/CP70 cells, read-out: Ratio IC50
[2] = (§1) Antiproliferative activity against cisplatin-resistant human A2780/CP70 cells measured after 96 hrs by MTT assay; assay type: functional; details: A2780/CP70, 96 h
Method in brief: (§2)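 Cells kept in DMEM or RPMI 1640 with 10% FBS and 5% penicillin-streptomycin at 37 °C, 5% CO2, seeded at 1 x 10⁴ cells/mL and left 24 h to adhere. Compounds or vehicle added over a concentration range for 96 h, then MTT 4 h; formazan dissolved in DMSO, absorbance read at 540 nm relative to control. IC50 given as mean ± SD of three independent experiments in duplicate.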

A2780 [3] = assay: Cell cycle arrest in cisplatin-sensitive human A2780 cells assessed as increase in accumulation at sub-G0/G1 phase at 10 to 60 uM after 48 hrs by DAPI-staining based assay; assay type: functional
Method in brief: (§3)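 A2780 cells seeded in T25 flasks, 24 h at 37 °C, then exposed 48 h to vehicle or compound at several concentrations. 1 x 10⁶ cells/mL spun at 400 g for 5 min, resuspended in lysis buffer with DAPI, 5 min at 37 °C, then stabilization buffer added. DNA content read by image cytometry to give sub-G1, G0/G1, S and G2 fractions; mean ± s.e. mean, n = 2.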

A2780 [4] = assay: Cell cycle arrest in cisplatin-sensitive human A2780 cells assessed as increase in DNA fragmentation after 48 hrs by DAPI-staining based assay; assay type: functional; method in brief: as §3
A2780 [5] = assay: Cell cycle arrest in cisplatin-sensitive human A2780 cells assessed as accumulation at G0/G1 phase at 10 to 60 uM after 48 hrs by DAPI-staining based assay; assay type: functional; method in brief: as §3
ARPE-19 = assay: Cytotoxicity against human ARPE19 cells measured after 96 hrs by MTT assay; assay type: cell-based; details: ARPE-19, 96 h; method in brief: as §2
[6] = Selectivity index, ratio of IC50 for human ARPE19 cells to IC50 for cisplatin-sensitive human A2780 cells; assay type: toxicity; details: ARPE19 cells versus cisplatin-sensitive A2780 cells, read-out: Ratio IC50
A2780 [7] = assay: Antiproliferative activity against cisplatin-sensitive human A2780 cells measured after 96 hrs by MTT assay; assay type: functional, cell-based; details: for IC50: A2780, 96 h; method in brief: as §2
Homo sapiens = species: Homo sapiens; assay: as §1; assay type: functional; method in brief: as §2
A2780 [8] = assay: Cell cycle arrest in cisplatin-sensitive human A2780 cells assessed as increase in accumulation at sub-G0/G1 phase at 5 to 10 uM after 48 hrs by DAPI-staining based assay; assay type: functional; method in brief: as §3
A2780 [9] = assay: Cell cycle arrest in cisplatin-sensitive human A2780 cells assessed as accumulation at G0/G1 phase at 5 to 10 uM after 48 hrs by DAPI-staining based assay; assay type: functional; method in brief: as §3

SMILES: CCCCCC[Si](CCCCCC)(CCCCCC)OCC1=C(C)C[C@H]([C@@H](C)[C@H]2CC[C@H]3[C@@H]4C[C@H]5O[C@]56[C@@H](O)C=CC(=O)[C@]6(C)[C@H]4CC[C@]23C)OC1=O
Activity (Homo sapiens): inactive | Activity (A2780 [7]): inactive

SMILES: CCC[Si](CCC)(CCC)OCC1=C(C)C[C@H]([C@@H](C)[C@H]2CC[C@H]3[C@@H]4C[C@H]5O[C@]56[C@@H](O[Si](CCC)(CCC)CCC)C=CC(=O)[C@]6(C)[C@H]4CC[C@]23C)OC1=O
Activity (Homo sapiens): inactive | Activity (A2780 [7]): inactive

SMILES: CC1=C(CO[Si](C)(c2ccccc2)c2ccccc2)C(=O)O[C@@H]([C@@H](C)[C@H]2CC[C@H]3[C@@H]4C[C@H]5O[C@]56C(O[Si](C)(c5ccccc5)c5ccccc5)C=CC(=O)[C@]6(C)[C@H]4CC[C@]23C)C1 (stereo partly drawn)
Activity (Homo sapiens): inactive

SMILES: CCCCCC[Si](CCCCCC)(CCCCCC)OCC1=C(C)C[C@H]([C@@H](C)[C@H]2CC[C@H]3[C@@H]4C[C@H]5O[C@]56C(=O)C=CC(=O)[C@]6(C)[C@H]4CC[C@]23C)OC1=O
Activity (Homo sapiens): inactive | Activity (A2780 [7]): inactive

Further lines, with some results ahead:

IC50 (A2780 [7]): 0.017 µM
SMILES: CC1=C(CO[Si](C)(C)C(C)(C)C)C(=O)O[C@@H]([C@@H](C)[C@H]2CC[C@H]3[C@@H]4C[C@H]5O[C@]56C(=O)C=CC(=O)[C@]6(C)[C@H]4CC[C@]23C)C1
selectivity ratio [1]: 11.3 | IC50 [2]: > 0.1 µM | Activity (A2780 [3]): Active | Activity (A2780 [4]): Dose-dependent effect | Activity (A2780 [5]): inactive | IC50 (ARPE-19): 1.66 µM | selectivity ratio [6]: 97.7

IC50 (A2780 [7]): 0.0475 µM
SMILES: CC1=C(CO[Si](C)(C)C(C)(C)C)C(=O)O[C@@H]([C@@H](C)[C@H]2CC[C@H]3[C@@H]4C[C@H]5O[C@]56[C@@H](O)C=CC(=O)[C@]6(C)[C@H]4CC[C@]23C)C1
Activity (A2780 [8]): Active | selectivity ratio [1]: 0.1 | IC50 [2]: > 0.1 µM | Activity (A2780 [4]): Dose-dependent effect | IC50 (ARPE-19): 0.0124 µM | Activity (A2780 [9]): inactive | selectivity ratio [6]: 0.3

IC50 (A2780 [7]): 0.027 µM
SMILES: C=C[Si](C)(C)OCC1=C(C)C[C@H]([C@@H](C)[C@H]2CC[C@H]3[C@@H]4C[C@H]5O[C@]56[C@@H](O)C=CC(=O)[C@]6(C)[C@H]4CC[C@]23C)OC1=O
selectivity ratio [1]: 2.8 | IC50 [2]: 0.031 µM | IC50 (ARPE-19): 0.086 µM | selectivity ratio [6]: 3.2

IC50 (A2780 [7]): 0.033 µM
SMILES: C=C[Si](C)(C)OCC1=C(C)C[C@H]([C@@H](C)[C@H]2CC[C@H]3[C@@H]4C[C@H]5O[C@]56[C@@H](O[Si](C)(C)C=C)C=CC(=O)[C@]6(C)[C@H]4CC[C@]23C)OC1=O
selectivity ratio [1]: 3.4 | IC50 [2]: 0.0275 µM | IC50 (ARPE-19): 0.092 µM | selectivity ratio [6]: 2.8

IC50 (A2780 [7]): 0.03 µM
SMILES: CC1=C(CO[Si](C(C)C)(C(C)C)C(C)C)C(=O)O[C@@H]([C@@H](C)[C@H]2CC[C@H]3[C@@H]4C[C@H]5O[C@]56[C@@H](O)C=CC(=O)[C@]6(C)[C@H]4CC[C@]23C)C1
selectivity ratio [1]: 1 | IC50 [2]: 0.062 µM | IC50 (ARPE-19): 0.062 µM | selectivity ratio [6]: 2.1

IC50 (A2780 [7]): 0.034 µM
SMILES: CC1=C(CO[Si](C)(C)C(C)C)C(=O)O[C@@H]([C@@H](C)[C@H]2CC[C@H]3[C@@H]4C[C@H]5O[C@]56[C@@H](O)C=CC(=O)[C@]6(C)[C@H]4CC[C@]23C)C1
selectivity ratio [1]: 186 | IC50 [2]: 0.035 µM | IC50 (ARPE-19): 6.5 µM | selectivity ratio [6]: 191
